# From ChEMBL document CHEMBL3352730, “Synthesis and effects on cell viability of flavonols and 3-methyl ether derivatives on human leukemia cells” (Eur J Med Chem, 2014)
# The source made the active and inactive calls. No cut-off for these calls is given here.
# How the values were obtained:
# HL-60 [1] = assay: Induction of cell cycle arrest in human HL60 cells assessed as accumulation at S phase at 3 uM after 48 hrs by propidium iodide staining based flow cytometry (reference value: 15.3 +/- 0.1%); format: functional
# U-937 [2] = assay: Induction of cell cycle arrest in human U937 cells assessed as accumulation at subG1 phase at 1 uM after 24 hrs by propidium iodide staining based flow cytometry (reference value: 3.9 +/- 0.8%); format: functional
# MOLT-3 = assay: Induction of apoptosis in human MOLT3 cells assessed as pro-caspase-9 cleavage by Western blotting method; format: functional, cell-based
# Procedure, shortened: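 Cells were exposed to a range of compound concentrations and harvested at 24 h. Lysates were immunoblotted for caspase proforms and cleaved forms, and for Bcl-2 family proteins.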
# U-937 [3] = assay: Induction of apoptosis in human U937 cells assessed as pro-caspase-8 cleavage by Western blotting method; format: functional, cell-based
# Procedure, shortened: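 U937 cells exposed to increasing concentrations of the flavonol and harvested at 24 h. Lysates were immunoblotted with antibodies that detect both the pro-caspases and their cleaved forms.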
# U-937 [4] = assay: Induction of cell cycle arrest in human U937 cells assessed as accumulation at subG1 phase at 3 uM after 48 hrs by propidium iodide staining based flow cytometry (reference value: 6.7 +/- 0.3%); format: functional
# HL-60 [5] = assay: Induction of cell cycle arrest in human HL60 cells assessed as accumulation at G1 phase at 1 uM after 12 hrs by propidium iodide staining based flow cytometry (reference value: 57.2 +/- 0.9%); format: functional
structure (smiles),measurement,setting,value
O=c1c(O)c(-c2ccc(Br)cc2)oc2ccccc12,Activity,HL-60 [1],22.1%
same,Activity,U-937 [2],3.7%
same,Activity,MOLT-3,Active
same,Activity,U-937 [3],Active
same,Activity,U-937 [4],16.3%
same,Activity,HL-60 [5],56.2%
